These results are taken from ChEMBL document CHEMBL1955761, “Privileged scaffolds or promiscuous binders: a comparative study on rhodanines and related heterocycles in medicinal chemistry” (J Med Chem, 2012).

Assay [1] has as its system Dengue virus. The assay can be described thus: Inhibition of Dengue virus NS2B-NS3 protease using Abz-NleKRRS-3-(NO2)Y as substrate at 50 uM preincubated for 15 mins measured every sec for 15 mins by fluorimetric analysis.
The target of assay [2] is Prothrombin (Bos taurus) (UniProt P00735). The assay is described as follows: Inhibition of bovine plasma thrombin using Boc-Val-Pro-Arg-AMC as substrate at 25 uM preincubated for 15 mins measured after 10 mins by fluorimetric assay. In outline:
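Purchased bovine plasma thrombin at 10 nM final, preincubated 15 min with 25 μM inhibitor; reaction started with 50 μM substrate. Buffer 50 mM Tris-HCl pH 7.5, 150 mM NaCl, 0.05% Tween 20. Triplicate, averaged.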

Assay [3] has as its system Escherichia coli. The assay is described as follows: Inhibition of Escherichia coli MurA using PEP as substrate assessed as inorganic phosphate release at 25 uM preincubated for 10 mins measured after 60 mins […].
The test system of assay [4] is Escherichia coli. The assay is described as follows: Inhibition of Escherichia coli MetAP at 10 uM after 15 mins by fluorescence analysis.

Active and inactive are the calls of the source.

Turning to `COc1ccc(/C=C2\SC(=O)NC2=O)cc1OC`, the results for the inhibition in assay [1], in assay [2] and in assay [4] were 16%, 23% and 13%, respectively. Besides, the inhibition (usually the share of the control response that was lost under treatment) in assay [3] is “inactive”.
In assay [1], `COc1cccc(/C=C2\NC(=O)NC2=O)c1` registered an inhibition of 18%. In addition, the inhibition result in assay [2], in assay [3] and in assay [4] was “inactive” each time.
With `NCCCC[C@@H]1NC(=S)NC1=O`, the inhibition in assay [1] is 11%. Further, the inhibition result in assay [2], in assay [3] and in assay [4] was “inactive” in each case.
With `O=C1NC(=O)/C(=C/c2ccc(O)c(O)c2)S1`, the inhibition was 44% in assay [1], 37% in assay [2], 78% in assay [3] and 90% in assay [4].
On the same counts, the results for `CCC/C=C/C1SC(=S)NC1=O` (stereo not drawn) are 23%, 11%, 88% and “inactive”.
On the same counts, the results for `Cc1ccc(/C=C2\NC(=S)NC2=O)cc1` are 31%, 14%, “inactive” and 15%.
On the same counts, the results for `Cc1ccc(/C=C2\NC(=O)NC2=O)cc1` are “inactive”, “inactive”, “inactive” and 11%.
For `Cn1cc(/C=C2\NC(=S)NC2=O)c2ccccc21`, the inhibition in assay [1] was found to be 50%; in assay [2] it was 22%; in assay [3], 16%. The inhibition result in assay [4] was “inactive”.
Consider `O=C1NC(=S)NC1=C(c1ccccc1)c1ccccc1`, for which the inhibition result in assay [1], in assay [2] and in assay [3] was “inactive” in each case. The inhibition in assay [4] was 24%.
`Cn1cc(/C=C2\SC(=S)NC2=O)c2ccccc21`: the inhibition worked out at 45% in assay [1], 27% in assay [2], 18% in assay [3] and 12% in assay [4].
On the same counts, the results for `O=C1NC(=O)/C(=C/c2ccc(Cl)s2)S1` are 11%, 29%, 38% and “inactive”.
On the same counts, the results for `COc1ccc(/C=C2\NC(=S)NC2=O)cc1` are 50%, 13%, “inactive” and “inactive”.
On the same counts, the results for `O=C1NC(=S)N/C1=C\c1c(F)c(F)c(F)c(F)c1F` are 24%, 29%, 17% and 13%.
In assay [1], `COc1ccc(/C=C2\NC(=O)NC2=O)cc1OC` had an inhibition of 18%. Further, the inhibition entry in assay [2], in assay [3] and in assay [4] was “inactive” in each case.
For the compound `O=C1NC(=S)S/C1=C\c1sccc1Cl`, the inhibition is 47% in assay [1], 28% in assay [2] and 43% in assay [3]. For the same compound, the inhibition result in assay [4] was “inactive”.
On the same counts, the results for `CCCC/C=C1\NC(=S)NC1=O` are 25%, 14%, 11% and 66%.
Regarding `O=C1NC(=O)/C(=C/c2ccco2)S1`, the inhibition in assay [1] was 20%; in assay [2], 19%; in assay [3], 41%. Moreover, the inhibition result in assay [4] was “inactive”.
On to `C/C(=C1/NC(=S)NC1=O)c1ccccc1`, for which the inhibition result in assay [1] is “inactive”. For the same compound, the inhibition in assay [2] worked out at 21%; in assay [3], 24%; in assay [4], 14%.
On the same counts, the results for `O=C1NC(=S)S/C1=C\c1ccc(Br)s1` are 50%, 22%, 21% and “inactive”.
On the same counts, the results for `CCCC/C=C/C1NC(=S)NC1=O` (stereo not drawn) are “inactive”, 10%, 64% and “inactive”.
`O=C1NC(=S)S/C1=C\c1ccc(Cl)s1`: the inhibition in assay [1] stood at 54%; in assay [2], 27%; in assay [3], 13%. For the same compound, the inhibition result in assay [4] is “inactive”.
With `CN(C)c1ccc(/C=C2\SC(=S)NC2=O)cc1`, the inhibition was 36% in assay [1], 21% in assay [2] and 15% in assay [3]. The inhibition result in assay [4] is “inactive”.
On the same counts, the results for `COc1ccc(/C=C/C=C2\SC(=S)NC2=O)cc1` are 51%, 20%, 62% and 12%.
On the same counts, the results for `O=C1NC(=O)/C(=C2\CCOc3ccccc32)S1` are 35%, “inactive”, “inactive” and 11%.
For the compound `Nc1ccc(/C=C2\SC(=S)NC2=O)cc1`, the inhibition entry in assay [1], in assay [3] and in assay [4] was “inactive” in each case. In assay [2], this compound yielded an inhibition of 11%.
Take `COc1cc(/C=C2\SC(=O)NC2=O)ccc1O`: the inhibition in assay [1] came out at 19%; in assay [2] it was 27%; in assay [3], 100%. Further, in assay [4], the inhibition result was “inactive”.
As for `O=C1NC(=S)N/C1=C\c1c[nH]c2ccccc12`, the inhibition in assay [1] is 55%; in assay [2], 22%; in assay [3] it was 77%. For the same compound, the inhibition result in assay [4] was “inactive”.
On the same counts, the results for `COc1ccccc1/C=C1\SC(=S)NC1=O` are 33%, 11%, 10% and “inactive”.
On the same counts, the results for `COc1cccc(/C=C2\SC(=S)NC2=O)c1` are 33%, 11%, 10% and “inactive”.
On the same counts, the results for `O=C1NC(=S)S/C1=C\c1cnc[nH]1` are 53%, 31%, 18% and 18%.
With `CC(=O)N1C(=S)NC(=O)[C@@H]1Cc1ccccc1`, the inhibition result in assay [1] and in assay [2] was “inactive” each time. Moreover, the inhibition in assay [3] worked out at 19%; in assay [4] it was 12%.
Take `O=C1NC(=O)/C(=C/c2ccc(O)cc2)N1`: the inhibition in assay [1] was 26%; in assay [2], 14%. The inhibition result in assay [3] and in assay [4] was “inactive” each time.
With `CC(=O)N1C(=S)NC(=O)[C@H]1Cc1ccccc1`, the inhibition result in assay [1], in assay [2] and in assay [4] was “inactive” in each case. In addition, in assay [3], the inhibition turned out to be 15%.
The compound `COc1ccccc1/C=C1\NC(=O)NC1=O` yielded an inhibition in assay [1] of 18%. Further, the inhibition entry in assay [2], in assay [3] and in assay [4] was “inactive” each time.
In the case of `O=C1NC(=O)/C(=C/c2ccco2)N1`, the inhibition in assay [1] came out at 25%; in assay [2], 23%; in assay [3], 10%. Also, the inhibition entry in assay [4] was “inactive”.
On the same counts, the results for `O=C1NC(=S)SC1Cc1ccccc1` (stereo not drawn) are “inactive”, “inactive”, 11% and “inactive”.
Turning to `C/C(=C1/SC(=S)NC1=O)c1ccc2ccccc2c1`, the inhibition in assay [1] is 42%; in assay [2] it was 23%. For the same compound, the inhibition result in assay [3] and in assay [4] was “inactive” throughout.
For the compound `O=C1NC(=S)N/C1=C\c1ccc(Cl)s1`, the figures for the inhibition in assay [1], in assay [2] and in assay [3] were 42%, 29% and 22%, respectively. Besides, the inhibition result in assay [4] was “inactive”.
As to `C/C(=C1/SC(=O)NC1=O)c1ccc2ccccc2c1`, the inhibition in assay [1] worked out at 30%; in assay [2], 20%; in assay [4] it was 12%. Besides, in assay [3], the inhibition result was “inactive”.
On the same counts, the results for `NC(=O)CC[C@@H]1NC(=S)NC1=O` are 10%, “inactive”, “inactive” and 25%.
On the same counts, the results for `COc1cccc(/C=C2\SC(=O)NC2=O)c1` are 17%, 11%, 10% and 25%.
On the same counts, the results for `O=C1NC(=O)[C@H](Cc2ccccc2)N1` are “inactive”, “inactive”, 22% and “inactive”.
Regarding `CN(C)c1ccc(/C=C2\NC(=S)NC2=O)cc1`, the inhibition in assay [1] was determined as 42%; in assay [2], 25%; in assay [3] it was 51%; in assay [4] it was 75%.
On the same counts, the results for `CC(=O)N1C(=S)NC(=O)[C@@H]1Cc1c[nH]c2ccccc12` are “inactive”, “inactive”, “inactive” and “inactive”.
For the compound `Cc1ccc(/C=C2\SC(=S)NC2=O)cc1`, the inhibition in assay [2] was determined as 23%.
Regarding `O=C1NC(=S)S/C1=C\c1ccccn1`, the inhibition result in assay [2] was “inactive”.
